ChEMBL document CHEMBL3580647, “Discovery of potent indenoisoquinoline topoisomerase I poisons lacking the 3-nitro toxicophore” (J Med Chem, 2015)

Key:
[1] = Growth inhibition of human SF539 cells by five-dose growth inhibition assay; type: functional; conditions: SF-539
MCF7 = experiment: Growth inhibition of human MCF7 cells by five-dose growth inhibition assay; type: functional
[2] = Growth inhibition of human NCI60 cells assessed as cell growth at 10 uM; type: functional; conditions: read-out: Activity
In short: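 NCI-60 single-dose screen at 10 μM across ~60 human cancer cell lines. Reported as growth percent relative to vehicle-treated control, averaged over all lines tested as a mean growth percent.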

[3] = target: T1, DNA topoisomerase 1 (Homo sapiens) (UniProt P11387); experiment: Inhibition of recombinant topoisomerase 1 (unknown origin) assessed as DNA cleavage using 3'-[32P]-labeled 117-bp DNA oligonucleotide at 1 uM by PAGE assay; set-up: Activity: scale not given: the % may be the effect or the level left
T1 sequence (whole entry): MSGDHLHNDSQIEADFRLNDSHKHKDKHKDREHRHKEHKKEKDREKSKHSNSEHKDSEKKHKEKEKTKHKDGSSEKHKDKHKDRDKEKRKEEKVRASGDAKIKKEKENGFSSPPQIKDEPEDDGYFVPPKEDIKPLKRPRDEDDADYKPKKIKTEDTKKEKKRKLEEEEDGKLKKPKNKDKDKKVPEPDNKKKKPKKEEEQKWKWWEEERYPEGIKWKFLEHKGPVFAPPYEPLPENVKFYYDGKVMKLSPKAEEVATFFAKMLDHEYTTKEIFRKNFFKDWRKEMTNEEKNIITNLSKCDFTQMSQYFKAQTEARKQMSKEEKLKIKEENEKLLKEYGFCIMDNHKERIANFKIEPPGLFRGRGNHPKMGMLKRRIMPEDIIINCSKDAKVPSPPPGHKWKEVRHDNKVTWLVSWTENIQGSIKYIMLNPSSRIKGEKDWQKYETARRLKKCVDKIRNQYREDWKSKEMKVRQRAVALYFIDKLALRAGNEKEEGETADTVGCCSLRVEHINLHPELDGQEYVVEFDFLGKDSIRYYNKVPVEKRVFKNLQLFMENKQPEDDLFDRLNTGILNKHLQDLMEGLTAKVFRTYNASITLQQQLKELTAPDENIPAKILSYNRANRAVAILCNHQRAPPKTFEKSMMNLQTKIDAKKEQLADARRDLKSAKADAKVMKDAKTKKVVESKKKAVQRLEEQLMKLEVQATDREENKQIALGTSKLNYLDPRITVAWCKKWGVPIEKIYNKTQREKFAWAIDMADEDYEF
In short: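 Approx. 2 nM 3′-[³²P]-labeled double-stranded DNA incubated with recombinant Top1 and compound at 0.1, 1, 10 or 100 μM for 20 min at 25 °C. Stopped with 0.5% SDS and run on a denaturing gel. […] Run twice.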

OVCAR-3 = experiment: Growth inhibition of human OVCAR3 cells by five-dose growth inhibition assay; type: functional
HCT-116 = experiment: Growth inhibition of human HCT116 cells by five-dose growth inhibition assay; type: functional
[4] = target: Tyrosyl-DNA phosphodiesterase 1 (Homo sapiens, UniProt Q9NUW8); experiment: Inhibition of recombinant TPD1 (unknown origin) activity using 3'-phosphotyrosine-containing 5'-[32P]-labeled single-stranded DNA oligonucleotide by PAGE assay
Sequence of Tyrosyl-DNA phosphodiesterase 1 (Q9NUW8 whole entry): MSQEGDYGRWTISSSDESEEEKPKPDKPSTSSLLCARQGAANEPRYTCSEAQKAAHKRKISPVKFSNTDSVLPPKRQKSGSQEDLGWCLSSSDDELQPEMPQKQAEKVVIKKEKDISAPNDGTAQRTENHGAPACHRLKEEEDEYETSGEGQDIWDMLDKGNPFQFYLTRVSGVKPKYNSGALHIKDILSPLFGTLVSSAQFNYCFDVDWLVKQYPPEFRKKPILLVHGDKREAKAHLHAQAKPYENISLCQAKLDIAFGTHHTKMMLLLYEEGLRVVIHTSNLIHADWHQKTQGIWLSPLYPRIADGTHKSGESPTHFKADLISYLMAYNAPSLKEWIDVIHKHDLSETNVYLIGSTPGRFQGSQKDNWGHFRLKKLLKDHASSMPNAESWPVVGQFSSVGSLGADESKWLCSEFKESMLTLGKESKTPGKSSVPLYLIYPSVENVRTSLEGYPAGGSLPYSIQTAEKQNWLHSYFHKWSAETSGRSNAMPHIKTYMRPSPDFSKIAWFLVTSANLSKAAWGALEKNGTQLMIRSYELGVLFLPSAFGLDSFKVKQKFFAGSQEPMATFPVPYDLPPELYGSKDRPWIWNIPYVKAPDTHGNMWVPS

SN12C = experiment: Growth inhibition of human SN12C cells by five-dose growth inhibition assay; type: functional
UACC-62 = experiment: Growth inhibition of human UACC62 cells by five-dose growth inhibition assay; type: functional
[5] = target: T2, Tyrosyl-DNA phosphodiesterase 2 (Homo sapiens, UniProt O95551); experiment: Inhibition of human recombinant TPD2 activity using 5'phosphotyrosine-containing 19-mer single-stranded oligonucleotide DNA substrate by PAGE assay
T2 sequence (O95551 whole entry): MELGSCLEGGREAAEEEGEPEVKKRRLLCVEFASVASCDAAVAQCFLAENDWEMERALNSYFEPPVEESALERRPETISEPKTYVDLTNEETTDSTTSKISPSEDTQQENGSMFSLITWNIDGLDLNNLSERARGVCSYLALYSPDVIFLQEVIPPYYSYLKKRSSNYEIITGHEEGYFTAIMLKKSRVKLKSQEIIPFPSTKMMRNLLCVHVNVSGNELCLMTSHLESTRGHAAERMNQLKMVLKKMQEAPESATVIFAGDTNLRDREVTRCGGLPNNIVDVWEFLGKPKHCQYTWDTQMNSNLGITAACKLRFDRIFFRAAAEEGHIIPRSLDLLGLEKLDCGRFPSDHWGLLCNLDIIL

GI50 (MCF7): 0.331 µM
Activity [3]: 50%
GI50 (OVCAR-3): 5.27 µM
GI50 (HCT-116): 0.631 µM
IC50 [4]: > 111 µM
IC50 [5]: > 111 µM
SMILES: O=C1c2ccccc2-c2c1c1ccc(I)cc1c(=O)n2C[C@H](O)CO
GI50 [1]: 3.02 µM
growth at 10 µM [2]: 39.7%
GI50 (SN12C): 4.27 µM
GI50 (UACC-62): 2.14 µM
